In ChEMBL document CHEMBL1914423, “New imidazo[2,1-b]thiazole derivatives: synthesis, in vitro anticancer evaluation, and in silico studies” (Eur J Med Chem, 2011):

Key:
HOP-92 = assay: Anticancer activity against human HOP92 cells after 48 hrs by SRB assay; type: functional; conditions: HOP-92, 48 h
Method in brief: (§1)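 NCI five-dose screen. Cells in RPMI 1640 with 5% FBS and 2 mM L-glutamine, seeded at 5000–40,000 cells/well according to doubling time, then pre-incubated 24 h at 37 °C in 5% CO2. Drugs dissolved in DMSO, five concentrations by 10-fold or 1/2-log dilution. Cells fixed with TCA, SRB-stained, A515 read. IC50 solved from [(Ti−Tz)/(C−Tz)]×100 = 50.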

T47D = assay: Anticancer activity against human T47D cells after 48 hrs by SRB assay; type: functional
Method in brief: (§2)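 NCI-60 five-dose mode: cells in RPMI 1640 with 5% FBS and 2 mM glutamine, plated at 5000–40,000 cells/well, and preincubated 24 h, with time-zero plates TCA-fixed. Drug given at five concentrations (10-fold or ½-log serial dilutions). Cold TCA fixation 60 min at 4 °C, SRB stain, Tris solubilization, A515. IC50 taken where [(Ti−Tz)/(C−Tz)]×100 = 50.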

COLO 205 = assay: Anticancer activity against human COLO205 cells after 48 hrs by SRB assay; type: functional; conditions: COLO 205, 48 h; method in brief: as §1
Malme-3M [1] = assay: Anticancer activity against human MALME-3M cells after 48 hrs by SRB assay; type: functional; method in brief: as §1
LOX IMVI [2] = assay: Anticancer activity against human LOXIMVI cells after 48 hrs by SRB assay; type: functional; method in brief: as §1
SF-295 = assay: Anticancer activity against human SF295 cells after 48 hrs by SRB assay; type: functional; conditions: SF-295, 48 h
LOX IMVI [3] = assay: Antiproliferative activity against human LOXIMVI cells after 48 hrs by MTT assay; type: functional, cell-based
DU-145 = assay: Anticancer activity against human DU145 cells after 48 hrs by SRB assay; type: functional; conditions: DU-145, 48 h; method in brief: as §1
CCRF-CEM = assay: Anticancer activity against human CCRF-CEM cells after 48 hrs by SRB assay; type: functional; method in brief: as §1
HT-29 = assay: Anticancer activity against human HT-29 cells after 48 hrs by SRB assay; type: functional; conditions: HT-29, 48 h; method in brief: as §1
SR = assay: Anticancer activity against human SR cells after 48 hrs by SRB assay; type: functional; method in brief: as §2
Malme-3M [4] = assay: Antiproliferative activity against human MALME-3M cells after 48 hrs by MTT assay; type: functional, cell-based
KM12 = assay: Anticancer activity against human KM12 cells after 48 hrs by SRB assay; type: functional; conditions: KM12, 48 h; method in brief: as §1
OVCAR-4 = assay: Anticancer activity against human OVCAR4 cells after 48 hrs by SRB assay; type: functional; conditions: OVCAR-4, 48 h
SW-620 = assay: Anticancer activity against human SW620 cells after 48 hrs by SRB assay; type: functional; conditions: SW-620, 48 h; method in brief: as §2
HL-60(TB) = assay: Anticancer activity against human HL-60(TB) cells after 48 hrs by SRB assay; type: functional; conditions: HL-60, 48 h
Method in brief: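 NCI-60 five-dose screen. Cells grown in RPMI 1640 with 5% FBS and 2 mM L-glutamine, seeded at 5000–40,000 cells/well, and held 24 h at 37 °C and 5% CO₂ before drug. DMSO stocks were diluted into five concentrations (10-fold or ½-log steps). Settled suspension cells were fixed with cold TCA, SRB-stained, and read at 515 nm. […] was taken where [(Ti−Tz)/(C−Tz)]×100 = 50.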

U-251 = assay: Anticancer activity against human U251 cells after 48 hrs by SRB assay; type: functional; conditions: U-251, 48 h; method in brief: as §2
OVCAR-5 = assay: Anticancer activity against human OVCAR5 cells after 48 hrs by SRB assay; type: functional; conditions: OVCAR-5, 48 h
SK-MEL-28 = assay: Antiproliferative activity against human SK-MEL-28 cells after 48 hrs by MTT assay; type: functional, cell-based; conditions: SK-MEL-28, 48 h
HCC 2998 = assay: Anticancer activity against human HCC2998 cells after 48 hrs by SRB assay; type: functional; conditions: HCC 2998, 48 h; method in brief: as §1
OVCAR-3 = assay: Anticancer activity against human OVCAR3 cells after 48 hrs by SRB assay; type: functional; conditions: OVCAR-3, 48 h
A498 = assay: Anticancer activity against human A498 cells after 48 hrs by SRB assay; type: functional; conditions: A498, 48 h; method in brief: as §1
IGROV-1 = assay: Anticancer activity against human IGROV1 cells after 48 hrs by SRB assay; type: functional; conditions: IGROV-1, 48 h; method in brief: as §1
NCI-H322M = assay: Anticancer activity against human NCI-H322M cells after 48 hrs by SRB assay; type: functional
HCT-15 = assay: Anticancer activity against human HCT15 cells after 48 hrs by SRB assay; type: functional; conditions: HCT-15, 48 h; method in brief: as §1
CAKI-1 = assay: Anticancer activity against human Caki1 cells after 48 hrs by SRB assay; type: functional; conditions: CAKI-1, 48 h; method in brief: as §1
EKVX = assay: Anticancer activity against human EKVX cells after 48 hrs by SRB assay; type: functional; method in brief: as §1
K562 = assay: Anticancer activity against human K562 cells after 48 hrs by SRB assay; type: functional; conditions: K562, 48 h; method in brief: as §1
SF-268 = assay: Anticancer activity against human SF268 cells after 48 hrs by SRB assay; type: functional; conditions: SF-268, 48 h
[5] = read-out: LC50 (the source's name)

With `O=C(NCCNc1nccc(-c2c(-c3cccc(O)c3)nc3sccn23)n1)c1ccccc1` the GI50 (HOP-92) was 2.22 µM, the TGI (HOP-92) was 33.2 µM and the CC50 (HOP-92; [5]) was over 100 µM. For the same compound, the GI50 (T47D) was 11 µM, the TGI (T47D) was 49 µM and the CC50 (T47D; [5]) was over 100 µM. The GI50 (COLO 205) was 3.99 µM, the TGI (COLO 205) was 23.8 µM and the CC50 (COLO 205; [5]) was over 100 µM. The GI50 (Malme-3M [1]) was 0.205 µM, the CC50 (Malme-3M [1]; [5]) was over 100 µM and the GI50 (LOX IMVI [2]) was 3.22 µM. For the same compound, the TGI (LOX IMVI [2]) was 17.8 µM, the CC50 (LOX IMVI [2]; [5]) was 80.2 µM and the GI50 (SF-295) was 12.9 µM. The TGI (SF-295) was 38 µM, the CC50 (SF-295; [5]) was over 100 µM and the IC50 (LOX IMVI [3]) was 3.22 µM. For the same compound, the GI50 (DU-145) was 19.7 µM, the TGI (DU-145) was 68.7 µM and the CC50 (DU-145; [5]) was over 100 µM. For the same compound, the GI50 (CCRF-CEM) was 3.38 µM, the TGI (CCRF-CEM) was 34.1 µM and the CC50 (CCRF-CEM; [5]) was over 100 µM. The GI50 (HT-29) was 6.79 µM, the TGI (HT-29) was 38.3 µM and the CC50 (HT-29; [5]) was over 100 µM. The GI50 (SR) was 5.68 µM, the TGI (SR) was 50 µM and the CC50 (SR; [5]) was over 100 µM. The IC50 (Malme-3M [4]) was 0.205 µM, the GI50 (KM12) was 12.1 µM and the TGI (KM12) was 28.5 µM. For the same compound, the CC50 (KM12; [5]) was 67.1 µM, the GI50 (OVCAR-4) was 13.9 µM and the TGI (OVCAR-4) was 84.6 µM. The CC50 (OVCAR-4; [5]) was over 100 µM, the GI50 (SW-620) was 18 µM and the TGI (SW-620) was 79.4 µM. It also gave a CC50 (SW-620; [5]) of over 100 µM, a GI50 (HL-60(TB)) of 10.2 µM and a TGI (HL-60(TB)) of 29.6 µM. It also gave a GI50 (U-251) of 17.9 µM, a TGI (U-251) of over 100 µM and a CC50 (U-251; [5]) of over 100 µM. The GI50 (OVCAR-5) was 18.3 µM, the TGI (OVCAR-5) was 61.8 µM and the CC50 (OVCAR-5; [5]) was over 100 µM. The IC50 (SK-MEL-28) was 0.336 µM, the GI50 (HCC 2998) was 13.8 µM and the TGI (HCC 2998) was 31.2 µM. It also gave a CC50 (HCC 2998; [5]) of 70.3 µM, a GI50 (OVCAR-3) of 12.3 µM and a TGI (OVCAR-3) of 64.8 µM. The CC50 (OVCAR-3; [5]) was over 100 µM, the GI50 (A498) was 3.68 µM and the TGI (A498) was 19.3 µM. For the same compound, the CC50 (A498; [5]) was 58 µM, the GI50 (IGROV-1) was 3.61 µM and the TGI (IGROV-1) was 50.8 µM. It also gave a CC50 (IGROV-1; [5]) of over 100 µM, a GI50 (NCI-H322M) of 26.3 µM and a TGI (NCI-H322M) of over 100 µM. It also gave a CC50 (NCI-H322M; [5]) of over 100 µM, a GI50 (HCT-15) of 18.8 µM and a TGI (HCT-15) of 62.2 µM. For the same compound, the CC50 (HCT-15; [5]) was over 100 µM, the GI50 (CAKI-1) was 5.92 µM and the TGI (CAKI-1) was 29.6 µM. The CC50 (CAKI-1; [5]) was over 100 µM, the GI50 (EKVX) was 25 µM and the TGI (EKVX) was over 100 µM. For the same compound, the GI50 (K562) was 9.11 µM, the TGI (K562) was over 100 µM and the CC50 (K562; [5]) was over 100 µM. For the same compound, the GI50 (SF-268) was 15.5 µM, the TGI (SF-268) was 87 µM and the CC50 (SF-268; [5]) was over 100 µM.
